Assay results from ChEMBL document CHEMBL1143718, “Synthesis and structure-activity relationships study of novel anti-tumor carbamate anhydrovinblastine analogues” (Bioorg Med Chem, 2007).
pIC50: −log10 of the molar value.

Tests used:
A549 [1] = assay: Cytotoxicity against human A549 cells after 72 hrs by SRB assay; format: functional, cell-based; conditions: A549, 72 h
How it was run: (§1)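 Ditartrate salts tested. ATCC A549 or HeLa cells seeded at 6000 cells/well and attached overnight, then treated in triplicate with graded concentrations, 37 °C, 72 h. Fixed with 10% TCA at 4 °C for 60 min, stained with 0.4% SRB, bound dye dissolved in Tris, A515 read. IC50 by Logit method, mean of three independent tests.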

HeLa = assay: Cytotoxicity against human HeLa cells after 72 hrs by SRB assay; format: functional, cell-based; how it was run: as §1
Mus musculus [2] = assay: Effect on Body weight in nude BALB/c mouse bearing A549 cell xenografts at 1.5 mg/kg, iv; format: functional
How it was run: (§2)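 Female 7-week-old SPF BALB/cA-nude mice (18-22 g), 2.5 × 10^6 A549 cells implanted s.c. in axilla. Dosing at tumor volume 100-300 mm3, single i.v. dose on day 1. Tumor volume and body weight measured three times a week. Relative tumor volume and body weight reported initial/end. Groups of 6 treated, 12 controls. Means ± SD.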

Mus musculus [3] = assay: Effect on Body weight in nude BALB/c mouse bearing A549 cell xenografts at 3 mg/kg, iv; format: functional; how it was run: as §2
Mus musculus [4] = assay: Effect on Body weight in nude BALB/c mouse bearing A549 cell xenografts at 6 mg/kg, iv; format: functional; how it was run: as §2
A549 [5] = assay: Antitumor activity in nude BALB/c mouse bearing A549 cell xenografts assessed as relative tumor volume at 1.5 mg/kg, iv; format: functional, Homo sapiens; how it was run: as §2
A549 [6] = assay: Antitumor activity in nude BALB/c mouse bearing A549 cell xenografts assessed as relative tumor volume at 3 mg/kg, iv; format: functional, Homo sapiens; how it was run: as §2
A549 [7] = assay: Antitumor activity in nude BALB/c mouse bearing A549 cell xenografts assessed as relative tumor volume at 6 mg/kg, iv; format: functional, Homo sapiens; how it was run: as §2
A549 [8] = assay: Antitumor activity in nude BALB/c mouse bearing A549 cell xenografts assessed as tumor growth inhibition at 1.5 mg/kg, iv after 12 days; format: functional, Homo sapiens; conditions: A549, 288 h
How it was run: (§3)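 A549 s.c. axillary xenografts (2.5 × 10^6 cells) in female 7-week-old SPF BALB/cA-nude mice. Single i.v. dose on day 1 once tumors reached 100-300 mm3. Inhibition = (control mean relative tumor volume − treated)/control × 100%, on day 12 after dosing. Groups of 6, controls 12. Significance by Student's t test.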

A549 [9] = assay: Antitumor activity in nude BALB/c mouse bearing A549 cell xenografts assessed as tumor growth inhibition at 3 mg/kg, iv after 12 days; format: functional, Homo sapiens; conditions: A549, 288 h; how it was run: as §3
A549 [10] = assay: Antitumor activity in nude BALB/c mouse bearing A549 cell xenografts assessed as tumor growth inhibition at 6 mg/kg, iv after 12 days; format: functional, Homo sapiens; conditions: A549, 288 h; how it was run: as §3
Mus musculus [11] = assay: Effect on Body weight in nude BALB/c mouse bearing A549 cell xenografts at 10 mg/kg, iv; format: functional
How it was run: (§4)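 Female 7-week-old SPF BALB/cA nude mice (18-22 g) received 2.5 × 10^6 A549 cells subcutaneously in the axilla. Once tumors reached 100-300 mm3, they were dosed iv at 10 mg/kg on days 1 and 4 (6 mice; 12 controls). Tumor volume and body weight were measured three times weekly. Inhibition was computed from mean relative tumor volume versus control on day 12 after dosing. Means ± SD, Student's t test.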

A549 [12] = assay: Antitumor activity in nude BALB/c mouse bearing A549 cell xenografts assessed as relative tumor volume at 10 mg/kg, iv; format: functional, Homo sapiens; how it was run: as §4
A549 [13] = assay: Antitumor activity in nude BALB/c mouse bearing A549 cell xenografts assessed as tumor growth inhibition at 10 mg/kg, iv after 12 days; format: functional, Homo sapiens; conditions: A549, 288 h; how it was run: as §4

SMILES	pIC50 (A549 [1])	pIC50 (HeLa)	other results
CCC1=C[C@@H]2CN(CCc3c([nH]c4ccccc34)[C@@](C(=O)OC)(c3cc4c(cc3OC)N(C)[C@H]3[C@](O)(CNC(=O)OCc5ccc([N+](=O)[O-])cc5)[C@H](OC(C)=O)[C@]5(CC)C=CCN6CC[C@]43[C@@H]65)C2)C1	7.42	8.00	–
CCCCCOC(=O)NC[C@]1(O)[C@H](OC(C)=O)[C@]2(CC)C=CCN3CC[C@@]4(c5cc([C@@]6(C(=O)OC)C[C@@H]7C=C(CC)CN(CCc8c6[nH]c6ccccc86)C7)c(OC)cc5N(C)[C@@H]14)[C@@H]32	6.37	6.74	–
CCOC(=O)NC[C@]1(O)[C@H](OC(C)=O)[C@]2(CC)C=CCN3CC[C@@]4(c5cc([C@@]6(C(=O)OC)C[C@@H]7C=C(CC)CN(CCc8c6[nH]c6ccccc86)C7)c(OC)cc5N(C)[C@@H]14)[C@@H]32	7.29	7.80	–
CCC1=C[C@@H]2CN(CCc3c([nH]c4ccccc34)[C@@](C(=O)OC)(c3cc4c(cc3OC)N(C)[C@H]3[C@](O)(CNC(=O)OC(C)(C)C)[C@H](OC(C)=O)[C@]5(CC)C=CCN6CC[C@]43[C@@H]65)C2)C1	6.22	7.02	–
CCC1=C[C@@H]2CN(CCc3c([nH]c4ccccc34)[C@@](C(=O)OC)(c3cc4c(cc3OC)N(C)[C@H]3[C@](O)(CNC(=O)OCc5ccc6c(c5)OCO6)[C@H](OC(C)=O)[C@]5(CC)C=CCN6CC[C@]43[C@@H]65)C2)C1	7.12	7.77	–
CCC1=C[C@@H]2CN(CCc3c([nH]c4ccccc34)[C@@](C(=O)OC)(c3cc4c(cc3OC)N(C)[C@H]3[C@](O)(CNC(=O)OC5CCC5)[C@H](OC(C)=O)[C@]5(CC)C=CCN6CC[C@]43[C@@H]65)C2)C1	6.92	7.64	–
CCC1=C[C@@H]2CN(CCc3c([nH]c4ccccc34)[C@@](C(=O)OC)(c3cc4c(cc3OC)N(C)[C@H]3[C@](O)(CNC(=O)OC5CCCCC5)[C@H](OC(C)=O)[C@]5(CC)C=CCN6CC[C@]43[C@@H]65)C2)C1	6.42	6.60	–
CCC1=C[C@@H]2CN(CCc3c([nH]c4ccccc34)[C@@](C(=O)OC)(c3cc4c(cc3OC)N(C)[C@H]3[C@](O)(CNC(=O)OCc5cccc(Cl)c5)[C@H](OC(C)=O)[C@]5(CC)C=CCN6CC[C@]43[C@@H]65)C2)C1	6.69	7.41	–
CCC1=C[C@@H]2CN(CCc3c([nH]c4ccccc34)[C@@](C(=O)OC)(c3cc4c(cc3OC)N(C)[C@H]3[C@](O)(CNC(=O)OC(C)C)[C@H](OC(C)=O)[C@]5(CC)C=CCN6CC[C@]43[C@@H]65)C2)C1	6.79	7.57	–
CCC1=C[C@@H]2CN(CCc3c([nH]c4ccccc34)[C@@](C(=O)OC)(c3cc4c(cc3OC)N(C)[C@H]3[C@](O)(CNC(=O)OCCOC)[C@H](OC(C)=O)[C@]5(CC)C=CCN6CC[C@]43[C@@H]65)C2)C1	7.19	7.85	–
CCC1=C[C@@H]2CN(CCc3c([nH]c4ccccc34)[C@@](C(=O)OC)(c3cc4c(cc3OC)N(C)[C@H]3[C@](O)(CNC(=O)OCC5CC5)[C@H](OC(C)=O)[C@]5(CC)C=CCN6CC[C@]43[C@@H]65)C2)C1	7.21	7.89	–
CCC1=C[C@@H]2CN(CCc3c([nH]c4ccccc34)[C@@](C(=O)OC)(c3cc4c(cc3OC)N(C)[C@H]3[C@](O)(CNC(=O)OCc5ccc(Cl)cc5)[C@H](OC(C)=O)[C@]5(CC)C=CCN6CC[C@]43[C@@H]65)C2)C1	7.05	8.22	–
CCC1=C[C@@H]2CN(CCc3c([nH]c4ccccc34)[C@@](C(=O)OC)(c3cc4c(cc3OC)N(C)[C@H]3[C@](O)(CNC(=O)OCCBr)[C@H](OC(C)=O)[C@]5(CC)C=CCN6CC[C@]43[C@@H]65)C2)C1	6.88	7.52	–
CCC1=C[C@@H]2CN(CCc3c([nH]c4ccccc34)[C@@](C(=O)OC)(c3cc4c(cc3OC)N(C)[C@H]3[C@](O)(CNC(=O)OCc5ccccc5)[C@H](OC(C)=O)[C@]5(CC)C=CCN6CC[C@]43[C@@H]65)C2)C1	7.24	7.27	–
CCC1=C[C@@H]2CN(CCc3c([nH]c4ccccc34)[C@@](C(=O)OC)(c3cc4c(cc3OC)N(C)[C@H]3[C@](O)(CNC(=O)OCc5ccc(OC)cc5)[C@H](OC(C)=O)[C@]5(CC)C=CCN6CC[C@]43[C@@H]65)C2)C1	7.17	8.10	–
CCC1=C[C@@H]2CN(CCc3c([nH]c4ccccc34)[C@@](C(=O)OC)(c3cc4c(cc3OC)N(C)[C@H]3[C@](O)(CNC(=O)Oc5ccccc5OC)[C@H](OC(C)=O)[C@]5(CC)C=CCN6CC[C@]43[C@@H]65)C2)C1	6.22	6.83	–
CCC1=C[C@@H]2CN(CCc3c([nH]c4ccccc34)[C@@](C(=O)OC)(c3cc4c(cc3OC)N(C)[C@H]3[C@](O)(CNC(=O)OC)[C@H](OC(C)=O)[C@]5(CC)C=CCN6CC[C@]43[C@@H]65)C2)C1	7.42	8.05	Activity (Mus musculus [2]): 21.3 g; Activity (Mus musculus [3]): 20.4 g; Activity (Mus musculus [4]): 18.8 g; Activity (A549 [5]): 8.18; Activity (A549 [6]): 6.96; Activity (A549 [7]): 3.48; inhibition in vivo at 1.5 mg/kg (A549 [8]): 26%; inhibition in vivo at 3 mg/kg (A549 [9]): 37.1%; inhibition in vivo at 6 mg/kg (A549 [10]): 68.5%
CCC1=C[C@@H]2CN(CCc3c([nH]c4ccccc34)[C@@](C(=O)OC)(c3cc4c(cc3OC)N(C)[C@H]3[C@](O)(CNC(=O)Oc5ccccc5)[C@H](OC(C)=O)[C@]5(CC)C=CCN6CC[C@]43[C@@H]65)C2)C1	6.96	6.70	–
CCC1=C[C@@H]2CN(CCc3c([nH]c4ccccc34)[C@@](C(=O)OC)(c3cc4c(cc3OC)N(C)[C@H]3[C@](O)(CNC(=O)OCc5ccccc5OC)[C@H](OC(C)=O)[C@]5(CC)C=CCN6CC[C@]43[C@@H]65)C2)C1	6.70	7.16	–
CCC1=C[C@@H]2CN(CCc3c([nH]c4ccccc34)[C@@](C(=O)OC)(c3cc4c(cc3OC)N(C)[C@H]3[C@](O)(CNC(=O)OCC(C)C)[C@H](OC(C)=O)[C@]5(CC)C=CCN6CC[C@]43[C@@H]65)C2)C1	7.18	7.17	–
CCC1=C[C@@H]2CN(CCc3c([nH]c4ccccc34)[C@@](C(=O)OC)(c3cc4c(cc3OC)N(C)[C@H]3[C@](O)(CNC(=O)Oc5ccc(OC)cc5)[C@H](OC(C)=O)[C@]5(CC)C=CCN6CC[C@]43[C@@H]65)C2)C1	6.44	7.31	–
CCC1=C[C@@H]2CN(CCc3c([nH]c4ccccc34)[C@@](C(=O)OC)(c3cc4c(cc3OC)N(C)[C@H]3[C@](O)(CNC(=O)OCc5ccccc5[N+](=O)[O-])[C@H](OC(C)=O)[C@]5(CC)C=CCN6CC[C@]43[C@@H]65)C2)C1	7.21	7.18	–
CCC1=C[C@@H]2CN(CCc3c([nH]c4ccccc34)[C@@](C(=O)OC)(c3cc4c(cc3OC)N(C)[C@H]3[C@](O)(CNC(=O)OC5CCCC5)[C@H](OC(C)=O)[C@]5(CC)C=CCN6CC[C@]43[C@@H]65)C2)C1	6.75	6.88	–
CCC1=C[C@@H]2CN(C1)Cc1c([nH]c3ccccc13)[C@@](C(=O)OC)(c1cc3c(cc1OC)N(C)[C@H]1[C@@](O)(C(=O)OC)[C@H](OC(C)=O)[C@]4(CC)C=CCN5CC[C@]31[C@@H]54)C2 [VINORELBINE]	7.31	7.59	Activity (Mus musculus [11]): 16.4 g; Activity (A549 [12]): 2.66; inhibition in vivo at 10 mg/kg (A549 [13]): 75.9%
